The source of these data is ChEMBL document CHEMBL1124369, “Pyrido[3,4-e]-1,2,4-triazines and related heterocycles as potential antifungal agents” (1989).

One test relates to Mucor fragilis. In words: Antifungal activity against Mucor fragilis. Format: functional. The gist of the method:
(§1)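 Agar dilution MIC. Twofold serial drug dilutions in yeast nitrogen base medium with 1% dextrose, 0.15% asparagine and 1.5% agar. Agar surfaces inoculated using a Steers multiple inocula replicator, then incubated at 35 °C for 24-48 h. MIC was recorded as the lowest concentration inhibiting visible growth. Amphotericin B, miconazole and nystatin served as controls.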

For test [1], the system named is Candida tropicalis. In words: Antifungal activity against Candida tropicalis. Format: functional. The gist of the method: as §1
The subject of test [2] is Candida albicans. The test is described as follows: Antifungal activity against Candida albicans; Range is 8-16. It counts as functional. In short, it runs like this:
as §1

The subject of test [3] is Candida albicans. In words: Antifungal activity against Candida stellatoidea. It counts as functional. The gist of the method:
as §1

The next test has as its system Candida parapsilosis. In words: Antifungal activity against Candida parapsilosis. Format: functional. To be noted: Lodderomyces parapsilosis. In short, it runs like this:
as §1

Test [4] relates to Aspergillus niger. The test is described as follows: Antifungal activity against Aspergillus niger; Range is 16-32. It counts as functional. In short, it runs like this:
as §1

In another test the test system is Diutina rugosa. In words: Antifungal activity against Candida rugosa. It counts as functional. The gist of the method:
as §1

The next test concerns Trichophyton benhamiae. In words: Antifungal activity against Trichophyton mentagrophytes. Format: functional, trychophyton mentagrophytes. In short, it runs like this:
as §1

Test [5] deals with Trichophyton rubrum. In words: Antifungal activity against Trichophyton rubrum; Range is 4-8. It counts as functional. The gist of the method:
as §1

For test [6], the system named is Kluyveromyces marxianus. The test is described as follows: Antifungal activity against Candida pseudotropicalis. It counts as functional. In short, it runs like this: as §1
For test [7], the system named is Aspergillus niger. The test is described as follows: Antifungal activity against Aspergillus niger; Range is 64-128. Format: functional. The gist of the method:
as §1

Test [8] has as its system Candida albicans. The test is described as follows: Antifungal activity against Candida albicans. Format: functional. In short, it runs like this: as §1
In test [9] the test system is Candida tropicalis. The test is described as follows: Antifungal activity against Candida tropicalis; Range is 8-16. It counts as functional. The gist of the method: as §1
For test [10], the system named is Trichophyton rubrum. In words: Antifungal activity against Trichophyton rubrum; Range is 2-4. Format: functional. In short, it runs like this: as §1
The subject of test [11] is Kluyveromyces marxianus. In words: Antifungal activity against Candida pseudotropicalis; Range is 8-16. Format: functional. The gist of the method:
as §1

Test [12] concerns Trichophyton rubrum. The test is described as follows: Antifungal activity against Trichophyton rubrum. It counts as functional. In short, it runs like this: as §1
Test [13] relates to Aspergillus niger. The test is described as follows: Antifungal activity against Aspergillus niger. It counts as functional. In short, it runs like this:
as §1

Values after ≈ are worked out from the molar mass of the structure shown.

One may read the MIC as the lowest concentration found to suppress growth. A high value points to weaker potency. With `Cc1nnc2ccncc2n1`, the MIC in the test on Mucor fragilis was 16 µg/mL (≈ 109 µM); with Candida tropicalis [1], 8 µg/mL (≈ 54.7 µM); against Candida albicans [2], 8 µg/mL (≈ 54.7 µM); against Candida albicans [3], 32 µg/mL (≈ 219 µM); in the test on Candida parapsilosis it was 16 µg/mL (≈ 109 µM); in the test on Aspergillus niger [4], 16 µg/mL (≈ 109 µM). Moreover, the MIC with Diutina rugosa is 16 µg/mL (≈ 109 µM); against Trichophyton benhamiae, 16 µg/mL (≈ 109 µM); against Trichophyton rubrum [5], 4 µg/mL (≈ 27.4 µM); against Kluyveromyces marxianus [6], 8 µg/mL (≈ 54.7 µM).

Take `CCOc1ccc(-c2nnc3ccncc3n2)cc1`: the minimum inhibitory concentration (MIC) in the test on Mucor fragilis was 128 µg/mL (≈ 507 µM); with Candida tropicalis [1] it was 64 µg/mL (≈ 254 µM); against Aspergillus niger [7], 64 µg/mL (≈ 254 µM); with Candida albicans [8], 64 µg/mL (≈ 254 µM); with Candida albicans [3], above 128 µg/mL; with Diutina rugosa it was above 128 µg/mL. Also, it took 64 µg/mL (≈ 254 µM) to inhibit growth against Kluyveromyces marxianus [6] (MIC).

For the compound `c1ccc(-c2nnc3ccncc3n2)cc1`, the MIC is above 128 µg/mL in the test with Mucor fragilis; 8 µg/mL (≈ 38.4 µM) against Candida tropicalis [9]; 16 µg/mL (≈ 76.8 µM) against Candida albicans [8]; 16 µg/mL (≈ 76.8 µM) against Candida albicans [3]; 16 µg/mL (≈ 76.8 µM) in the test with Candida parapsilosis; 16 µg/mL (≈ 76.8 µM) with Aspergillus niger [4]. Besides, the MIC with Trichophyton rubrum [10] amounted to 2 µg/mL (≈ 9.61 µM); against Diutina rugosa it was 32 µg/mL (≈ 154 µM); with Trichophyton benhamiae it was 8 µg/mL (≈ 38.4 µM); against Kluyveromyces marxianus [11], 8 µg/mL (≈ 38.4 µM).

As to `CN(C)/C=C/c1nnc2ccncc2n1`, the MIC worked out at 64 µg/mL (≈ 318 µM) in the test on Mucor fragilis; 128 µg/mL (≈ 636 µM) in the test on Candida tropicalis [1]; 64 µg/mL (≈ 318 µM) against Aspergillus niger [7]; 64 µg/mL (≈ 318 µM) in the test on Candida albicans [8]; 16 µg/mL (≈ 79.5 µM) against Candida albicans [3]; 16 µg/mL (≈ 79.5 µM) against Diutina rugosa. This compound also returned a minimal inhibitory concentration (MIC) with Kluyveromyces marxianus [6] of 128 µg/mL (≈ 636 µM).

As to `c1cc2nnc(C3CCCC3)nc2cn1`, the minimal inhibitory concentration (MIC) against Mucor fragilis was 4 µg/mL (≈ 20 µM); with Candida tropicalis [1], 64 µg/mL (≈ 320 µM); against Candida albicans [2], 8 µg/mL (≈ 40 µM); with Candida albicans [3], 32 µg/mL (≈ 160 µM); against Aspergillus niger [4], 16 µg/mL (≈ 79.9 µM); against Diutina rugosa, 16 µg/mL (≈ 79.9 µM). For the same compound, the lowest concentration to inhibit growth in the test on Kluyveromyces marxianus [6] (MIC) was 16 µg/mL (≈ 79.9 µM).

Regarding `c1ccc(-c2nnc3ccccc3n2)cc1`, the MIC against Trichophyton rubrum [12] was determined as 64 µg/mL (≈ 309 µM); in the test with Candida tropicalis [1], 128 µg/mL (≈ 618 µM); against Candida albicans [8], 64 µg/mL (≈ 309 µM); against Candida albicans [3] it was 128 µg/mL (≈ 618 µM); in the test with Diutina rugosa it was 128 µg/mL (≈ 618 µM); in the test on Aspergillus niger [13], 128 µg/mL (≈ 618 µM). The compound also yielded an MIC with Kluyveromyces marxianus [6] of 128 µg/mL (≈ 618 µM).

In the case of `CN1CCN(/C=C/c2nnc3ccncc3n2)CC1`, the MIC in the test on Mucor fragilis came to 128 µg/mL (≈ 499 µM); against Candida tropicalis [1], 128 µg/mL (≈ 499 µM); in the test with Aspergillus niger [7], 64 µg/mL (≈ 250 µM); against Candida albicans [8], 128 µg/mL (≈ 499 µM); against Candida albicans [3], 32 µg/mL (≈ 125 µM); with Diutina rugosa it was 32 µg/mL (≈ 125 µM). In addition, in the test on Kluyveromyces marxianus [6], the MIC was found to be 128 µg/mL (≈ 499 µM).

In the case of `Cc1nc(C)c2nc(-c3ccncc3)nnc2c1N`, the minimal inhibitory concentration (MIC) with Mucor fragilis is 64 µg/mL (≈ 254 µM); against Trichophyton rubrum [12] it was 16 µg/mL (≈ 63.4 µM); in the test with Candida tropicalis [1], 128 µg/mL (≈ 507 µM); against Aspergillus niger [7], 64 µg/mL (≈ 254 µM); in the test on Candida albicans [8], 128 µg/mL (≈ 507 µM); in the test on Candida albicans [3] it was above 128 µg/mL. Moreover, the minimum inhibitory concentration (MIC) against Diutina rugosa is above 128 µg/mL; in the test on Trichophyton benhamiae, 32 µg/mL (≈ 127 µM); against Kluyveromyces marxianus [6], 128 µg/mL (≈ 507 µM).

For the compound `c1cc2nnc(C3CC3)nc2cn1`, the MIC came out at 16 µg/mL (≈ 92.9 µM) against Mucor fragilis; 32 µg/mL (≈ 186 µM) against Candida tropicalis [1]; 16 µg/mL (≈ 92.9 µM) with Candida albicans [8]; 64 µg/mL (≈ 372 µM) with Candida albicans [3]; 64 µg/mL (≈ 372 µM) in the test with Diutina rugosa; 32 µg/mL (≈ 186 µM) in the test on Aspergillus niger [13]. The compound also yielded a minimum inhibitory concentration (MIC) in the test with Kluyveromyces marxianus [6] of 16 µg/mL (≈ 92.9 µM).

On to `CC(C)(C)c1ccc(-c2nnc3ccncc3n2)cc1`, for which the MIC in the test with Mucor fragilis is 128 µg/mL (≈ 484 µM); with Candida tropicalis [1] it was 128 µg/mL (≈ 484 µM); in the test on Candida albicans [8] it was 128 µg/mL (≈ 484 µM); against Candida albicans [3], above 128 µg/mL; in the test with Diutina rugosa, above 128 µg/mL; in the test with Aspergillus niger [13], 128 µg/mL (≈ 484 µM). In the test with Kluyveromyces marxianus [6], this compound gave an MIC of 128 µg/mL (≈ 484 µM).

Take `c1ccc2cc(-c3nnc4ccncc4n3)ccc2c1`: the MIC was 128 µg/mL (≈ 496 µM) in the test with Mucor fragilis; 128 µg/mL (≈ 496 µM) in the test with Candida tropicalis [1]; 128 µg/mL (≈ 496 µM) in the test with Candida albicans [8]; above 128 µg/mL in the test on Candida albicans [3]; above 128 µg/mL against Diutina rugosa; 128 µg/mL (≈ 496 µM) in the test with Aspergillus niger [13]. Moreover, inhibition of growth in the test on Kluyveromyces marxianus [6] (MIC) required 128 µg/mL (≈ 496 µM).

Consider `CC1(C)N=Nc2ccncc2N1`, for which the MIC in the test with Trichophyton rubrum [12], against Candida tropicalis [1], against Candida albicans [8], in the test with Candida parapsilosis, in the test with Trichophyton benhamiae and with Aspergillus niger [13] was 128 µg/mL (≈ 789 µM) in each case. The MIC against Kluyveromyces marxianus [6] stood at 128 µg/mL (≈ 789 µM).

With `c1ccc(OCc2nnc3ccncc3n2)cc1`, the MIC against Mucor fragilis turned out to be 4 µg/mL (≈ 16.8 µM); in the test with Candida tropicalis [1], 16 µg/mL (≈ 67.2 µM); in the test on Candida albicans [2], 8 µg/mL (≈ 33.6 µM); against Candida albicans [3], 16 µg/mL (≈ 67.2 µM); against Aspergillus niger [4], 16 µg/mL (≈ 67.2 µM); against Diutina rugosa, 8 µg/mL (≈ 33.6 µM). Further, the lowest concentration to inhibit growth in the test with Kluyveromyces marxianus [11] (MIC) was 8 µg/mL (≈ 33.6 µM).

As to `Cc1cc2nnc(-c3ccc(F)cc3)nc2c(C)n1`, the MIC against Mucor fragilis was 64 µg/mL (≈ 252 µM); in the test on Trichophyton rubrum [12], 64 µg/mL (≈ 252 µM); in the test with Candida tropicalis [1], 128 µg/mL (≈ 503 µM); against Candida albicans [8], 128 µg/mL (≈ 503 µM); against Candida albicans [3] it was above 128 µg/mL; with Diutina rugosa, above 128 µg/mL. In addition, the minimal inhibitory concentration (MIC) against Trichophyton benhamiae is 64 µg/mL (≈ 252 µM); against Aspergillus niger [13], 128 µg/mL (≈ 503 µM); in the test on Kluyveromyces marxianus [6], 128 µg/mL (≈ 503 µM).
